Assays:
Adenosine receptor A2a [1] = target: T1, Adenosine receptor A2a (Homo sapiens, UniProt P29274); test: Inhibition of [3H]-CGS- 21680 binding to human Adenosine A2A receptor expressed in CHO cells; assay type: cell-based
[2] = target: T2, Adenosine receptor A2b (Homo sapiens) (UniProt P29275); test: Relative activation of human Adenosine A2B receptor at 10 uM treatment compared to 10 uM Cl-IB-MECA; assay type: functional
T2 sequence (whole entry): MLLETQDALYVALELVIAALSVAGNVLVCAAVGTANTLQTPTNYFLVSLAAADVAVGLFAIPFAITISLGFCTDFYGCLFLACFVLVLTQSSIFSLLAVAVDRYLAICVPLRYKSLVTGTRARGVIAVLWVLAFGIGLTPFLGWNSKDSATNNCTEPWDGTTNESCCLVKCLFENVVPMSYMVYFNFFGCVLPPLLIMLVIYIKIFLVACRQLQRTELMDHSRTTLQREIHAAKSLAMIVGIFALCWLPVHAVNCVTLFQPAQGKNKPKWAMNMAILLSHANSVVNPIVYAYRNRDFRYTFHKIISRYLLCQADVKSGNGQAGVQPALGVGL

Adenosine receptor A3 [3] = target: T3, Adenosine receptor A3 (Rattus norvegicus, UniProt P28647); test: Inhibition of [125I]AB-MECA binding to rat Adenosine A3 receptor expressed in CHO cells; assay type: cell-based
T3 sequence (P28647 whole entry): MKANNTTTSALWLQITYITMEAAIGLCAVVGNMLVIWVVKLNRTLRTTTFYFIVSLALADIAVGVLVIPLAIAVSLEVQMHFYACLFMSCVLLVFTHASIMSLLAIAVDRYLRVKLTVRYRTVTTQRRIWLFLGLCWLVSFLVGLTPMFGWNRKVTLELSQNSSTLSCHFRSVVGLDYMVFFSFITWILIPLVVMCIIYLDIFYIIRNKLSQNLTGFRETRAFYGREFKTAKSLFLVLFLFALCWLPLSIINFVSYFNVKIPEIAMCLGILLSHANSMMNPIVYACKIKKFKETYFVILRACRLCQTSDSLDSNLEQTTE

Adenosine receptor A1 = target: T4, Adenosine receptor A1 (Homo sapiens, UniProt P30542); test: Inhibition of [3H]R-PIA binding to human Adenosine A1 receptor expressed in CHO cells; assay type: cell-based
T4 sequence (P30542 whole entry): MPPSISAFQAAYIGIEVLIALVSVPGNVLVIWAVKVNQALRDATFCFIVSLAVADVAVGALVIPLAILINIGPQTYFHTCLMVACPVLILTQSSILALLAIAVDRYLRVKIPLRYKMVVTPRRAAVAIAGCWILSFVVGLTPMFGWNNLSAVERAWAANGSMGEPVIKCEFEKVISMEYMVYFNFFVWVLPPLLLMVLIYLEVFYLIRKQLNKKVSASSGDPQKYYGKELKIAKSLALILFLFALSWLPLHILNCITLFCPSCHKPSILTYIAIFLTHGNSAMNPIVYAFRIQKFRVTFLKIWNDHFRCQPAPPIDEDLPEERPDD

[4] = target: T5, Adenosine receptor A3 (Homo sapiens) (UniProt P0DMS8); test: Relative activation of human Adenosine A3 receptor expressed in CHO cells at 10 uM treatment compared to 10 uM Cl-IB-MECA; assay type: functional, cell-based
T5 sequence (whole entry): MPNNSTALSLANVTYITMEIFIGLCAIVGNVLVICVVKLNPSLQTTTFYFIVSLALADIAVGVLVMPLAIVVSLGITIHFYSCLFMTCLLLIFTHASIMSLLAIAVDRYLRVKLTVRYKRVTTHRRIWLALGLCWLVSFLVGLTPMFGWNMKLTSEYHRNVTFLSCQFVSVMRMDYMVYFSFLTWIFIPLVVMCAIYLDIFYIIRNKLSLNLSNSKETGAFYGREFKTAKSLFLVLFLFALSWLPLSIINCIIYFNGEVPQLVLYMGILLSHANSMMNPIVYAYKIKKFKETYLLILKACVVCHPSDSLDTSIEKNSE

Adenosine receptor A3 [5] = target: T6, Adenosine receptor A3 (Homo sapiens, UniProt P0DMS8); test: Inhibition of [125I]-AB-MECA binding to human Adenosine A3 receptor expressed in CHO cells; assay type: cell-based
T6 sequence (P0DMS8 whole entry): T5 sequence (whole entry)

Adenosine receptor A2a [6] = target: T1, Adenosine receptor A2a; test: Displacement of [3H]-CGS- 21680 from human Adenosine A2A receptor expressed in CHO cells at 10 uM; assay type: cell-based
In short: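 Human A2A receptor stably expressed in adherent CHO cells. Competition binding used [3H]CGS 21680 as the radioligand.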

T1 sequence (P29274 whole entry): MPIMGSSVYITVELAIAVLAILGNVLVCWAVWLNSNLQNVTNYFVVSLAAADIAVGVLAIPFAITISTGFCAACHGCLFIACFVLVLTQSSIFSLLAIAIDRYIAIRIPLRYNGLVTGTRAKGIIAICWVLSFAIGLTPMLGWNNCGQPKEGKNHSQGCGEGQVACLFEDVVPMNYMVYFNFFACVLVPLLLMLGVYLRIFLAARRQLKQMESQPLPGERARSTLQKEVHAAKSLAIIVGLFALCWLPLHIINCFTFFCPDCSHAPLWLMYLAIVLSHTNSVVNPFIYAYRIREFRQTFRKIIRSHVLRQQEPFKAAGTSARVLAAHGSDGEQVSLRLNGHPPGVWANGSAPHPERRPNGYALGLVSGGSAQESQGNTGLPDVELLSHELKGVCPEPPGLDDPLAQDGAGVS

| Compound | Ki (Adenosine receptor A2a [1]) [nM] | Activation [2] [%] | Activation [4] [%] | also measured |
| --- | --- | --- | --- | --- |
| CNC(=O)[C@@]12C[C@@H]1[C@@H](n1cnc3c(NCc4cccc(Cl)c4)nc(Cl)nc31)[C@H](O)[C@@H]2O | 2300 | 38 |  | Ki (Adenosine receptor A3 [3]): 1 nM; Ki (Adenosine receptor A1): 260 nM |
| CNC(=O)[C@]12C[C@@H]1[C@@H](n1cnc3c(NCc4cccc(Cl)c4)nc(I)nc31)[C@H](O)[C@@H]2O |  |  |  | Displacement (Adenosine receptor A2a [6]): 43% |
| COc1ccc(Cl)cc1CNc1ncnc2c1ncn2[C@@H]1O[C@H](CO)[C@@H](O)[C@H]1O | 400 | 57 |  |  |
| CNC(=O)[C@]12C[C@@H]1[C@@H](n1cnc3c(NCc4cc(Cl)ccc4OCC(N)=O)nc(Cl)nc31)[C@H](O)[C@@H]2O | 800 |  |  |  |
| CNC(=O)[C@H]1O[C@@H](n2cnc3c(NCc4cccc(I)c4)nc(Cl)nc32)[C@H](O)[C@@H]1O |  | 0 |  |  |
| CNC(=O)[C@]12C[C@@H]1[C@@H](n1cnc3c(NCc4ccc(N)cc4)nc(Cl)nc31)[C@H](O)[C@@H]2O |  | 22 |  | Displacement (Adenosine receptor A2a [6]): 28% |
| CNC(=O)[C@]12C[C@@H]1[C@@H](n1cnc3c(NCc4cccc(Cl)c4)nc(SC)nc31)[C@H](O)[C@@H]2O |  |  | 100 | Ki (Adenosine receptor A3 [5]): 1.5 nM; Displacement (Adenosine receptor A2a [6]): 52%; Ki (Adenosine receptor A1): 610 nM |
| CNC(=O)[C@]12C[C@@H]1[C@@H](n1cnc3c(NCc4cccc(C)c4)nc(Cl)nc31)[C@H](O)[C@@H]2O | 3700 | 46 |  |  |
| CNC(=O)[C@]12C[C@@H]1[C@@H](n1cnc3c(NCc4cc(OC)ccc4OC)nc(Cl)nc31)[C@H](O)[C@@H]2O |  | 0 | 107 | Ki (Adenosine receptor A3 [5]): 1.4 nM; Displacement (Adenosine receptor A2a [6]): 52%; Ki (Adenosine receptor A1): 1600 nM |
| CNC(=O)[C@]12C[C@@H]1[C@@H](n1cnc3c(NC)nc(N)nc31)[C@H](O)[C@@H]2O |  |  |  | Displacement (Adenosine receptor A2a [6]): 17% |
| CNC(=O)[C@@]12C[C@@H]1[C@@H](n1cnc3c(NCc4cc(Cl)ccc4OC)nc(Cl)nc31)[C@H](O)[C@@H]2O | 1200 | 37 |  |  |
| CNC(=O)[C@]12C[C@@H]1[C@@H](n1cnc3c(NCc4cccc(C#CCO)c4)nc(Cl)nc31)[C@H](O)[C@@H]2O |  | 28 |  | Displacement (Adenosine receptor A2a [6]): 56% |
| CNC(=O)[C@]12C[C@@H]1[C@@H](n1cnc3c(NCc4cc(C#CCO)ccc4Cl)nc(Cl)nc31)[C@H](O)[C@@H]2O |  | 6 | 108 | Ki (Adenosine receptor A3 [5]): 217 nM; Displacement (Adenosine receptor A2a [6]): 12%; Inhibition (Adenosine receptor A1; cho): 14% |
| OC[C@H]1O[C@@H](n2cnc3c(NCc4cccc(I)c4)nc(Cl)nc32)[C@H](O)[C@@H]1O |  | 16 | 0 | Ki (Adenosine receptor A1): 17 nM |

Second part, led by results:

| Ki (Adenosine receptor A2a [1]) [nM] | Activation [2] [%] | Activation [4] [%] | Compound | also measured |
| --- | --- | --- | --- | --- |
| 5100 | 28 |  | CNC(=O)[C@]12C[C@@H]1[C@@H](n1cnc3c(NCc4cccc(F)c4)nc(Cl)nc31)[C@H](O)[C@@H]2O |  |
| 430 | 46 |  | CNC(=O)[C@]12C[C@@H]1[C@@H](n1cnc3c(NCc4cc(I)ccc4OC)nc(Cl)nc31)[C@H](O)[C@@H]2O |  |
| 3800 | 24 |  | CNC(=O)[C@]12C[C@@H]1[C@@H](n1cnc3c(NCc4ccccc4C)nc(Cl)nc31)[C@H](O)[C@@H]2O |  |
|  | 70 | 0 | OC[C@H]1O[C@@H](n2cnc3c(NCC(c4ccccc4)c4ccccc4)ncnc32)[C@H](O)[C@@H]1O | Ki (Adenosine receptor A3 [3]): 540 nM |
|  |  | 80 | OC[C@H]1O[C@@H](n2cnc3c(NCc4cccc(Cl)c4)ncnc32)[C@H](O)[C@@H]1O | Ki (Adenosine receptor A3 [3]): 35 nM; Ki (Adenosine receptor A3 [5]): 4.4 nM |
| 1600 |  | 3 | OC[C@@]12C[C@@H]1[C@@H](n1cnc3c(NCc4cccc(I)c4)nc(Cl)nc31)[C@H](O)[C@@H]2O | Ki (Adenosine receptor A3 [5]): 1.9 nM; Ki (Adenosine receptor A1): 65 nM |
| 2500 | 26 | 101 | OC[C@H]1O[C@@H](n2cnc3c(NC4CC4c4ccccc4)ncnc32)[C@H](O)[C@@H]1O (some centres not stated) | Ki (Adenosine receptor A3 [3]): 400 nM |
| 860 |  | 13 | OC[C@@]12C[C@@H]1[C@@H](n1cnc3c(NCc4cccc(I)c4)ncnc31)[C@H](O)[C@@H]2O | Ki (Adenosine receptor A3 [5]): 9.2 nM; Ki (Adenosine receptor A1): 35 nM |
|  |  | 100 | CNC(=O)[C@@]12C[C@@H]1[C@@H](n1cnc3c(NCc4cccc(I)c4)ncnc31)[C@H](O)[C@@H]2O |  |
|  |  | 100 | Cc1ccccc1CNc1ncnc2c1ncn2[C@@H]1O[C@H](CO)[C@@H](O)[C@H]1O | Ki (Adenosine receptor A3 [3]): 38 nM |
|  | 11 | 98 | CNc1nc(N)nc2c1ncn2[C@@H]1O[C@H](CO)[C@@H](O)[C@H]1O | Ki (Adenosine receptor A3 [3]): > 10000 nM; Displacement (Adenosine receptor A2a [6]): 15% |
| 480 | 58 |  | CNC(=O)[C@]12C[C@@H]1[C@@H](n1cnc3c(NCc4cc(I)ccc4Cl)nc(Cl)nc31)[C@H](O)[C@@H]2O |  |
|  | 4 |  | CNC(=O)C12C[C@@H]1[C@@H](n1cnc3c(NCc4cccnc4)nc(Cl)nc31)[C@H](O)[C@@H]2O (single isomer, unassigned) | Displacement (Adenosine receptor A2a [6]): 33% |
|  | 58 | 46 | OC[C@H]1O[C@@H](n2cnc3c(NCc4cccc(I)c4)ncnc32)[C@H](O)[C@@H]1O | Ki (Adenosine receptor A1): 7.4 nM |
|  |  | 104 | CNC(=O)[C@@]12C[C@@H]1[C@@H](n1cnc3c(NC)nc(Cl)nc31)[C@H](O)[C@@H]2O | Displacement (Adenosine receptor A2a [6]): 6% |
| 2300 |  | 100 | OC[C@H]1O[C@@H](n2cnc3c(NCc4cccnc4)ncnc32)[C@H](O)[C@@H]1O | Ki (Adenosine receptor A3 [3]): 290 nM; Ki (Adenosine receptor A3 [5]): 4.5 nM; Ki (Adenosine receptor A1): 42 nM |
|  | 0 |  | CNC(=O)[C@H]1O[C@@H](n2cnc3c(NCc4cccc(I)c4)ncnc32)[C@H](O)[C@@H]1O |  |
| 1300 | 32 |  | CNC(=O)[C@]12C[C@@H]1[C@@H](n1cnc3c(NCc4cc(Cl)ccc4Cl)nc(Cl)nc31)[C@H](O)[C@@H]2O |  |
| 4800 | 48 |  | CNC(=O)[C@]12C[C@@H]1[C@@H](n1cnc3c(NC4CC4c4ccccc4)nc(Cl)nc31)[C@H](O)[C@@H]2O (some centres not stated) |  |
| 1100 |  |  | CNC(=O)[C@]12C[C@@H]1[C@@H](n1cnc3c(NCc4ccc(N)c(I)c4)nc(Cl)nc31)[C@H](O)[C@@H]2O |  |
|  |  | 100 | CNC(=O)[C@@]12C[C@@H]1[C@@H](n1cnc3c(NCc4cccc(I)c4)nc(Cl)nc31)[C@H](O)[C@@H]2O |  |
